IC50 and Activity data for 23 compounds are collected here from ChEMBL document CHEMBL1148521, “Synthesis, antitumor activity, and mechanism of action of benzo[a]pyrano[3,2-h]acridin-7-one analogues of acronycine” (J Med Chem, 2006).

Molecules are shown by their SMILES. pIC50: −log10 of the molar value. The source made the active and inactive calls. No cut-off for these calls is given here.

What is called pIC50 is the negative decadic logarithm of the IC50, by convention in mol/L. Read a high pIC50 as a small IC50.

The subject of assay [1] is L1210. As to the kind of experiment: Antiproliferative activity against mouse L1210 cell line by MTT assay. The assay is classed as functional, cell-based. In short, it runs like this:
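L1210 cells cultured in RPMI 1640 with 10% fetal calf serum, 2 mM glutamine, penicillin/streptomycin and 10 mM HEPES pH 7.4. Exposed to nine serial drug dilutions in triplicate for 48 h (four doubling times), then read by tetrazolium (MTT) assay. IC50 is the concentration cutting optical density by 50% versus untreated controls; mean of at least three independent experiments.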
For orientation: Tetrazolium dyes change colour on reduction, which living cells bring about.

The test system of the next assay is Nucleic Acid. As to the kind of experiment: Alkylation of DNA at 50 uM by gel shift assay. The assay is classed as nucleic-acid assay. In short, it runs like this:
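Radiolabeled 117-bp pBS DNA fragment (EcoRI/PvuII cut, 3′-end-labeled at EcoRI site with [³²P]dATP, gel-purified) incubated with drug at 50 µM in 1 mM Na cacodylate pH 7.0, dark, room temperature, 2 h or 24 h. Resolved on native polyacrylamide gel in TBE; bound versus free DNA scored as strong, weak or no alkylation.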
Background: A gel shift assay detects complexes by their altered migration in electrophoresis.

The next assay concerns KB 3-1. Description: Antiproliferative activity against human KB-3-1 cell line by MTT assay. The assay is classed as functional, cell-based. Put shortly:
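KB-3-1 cells grown in DMEM with 10% fetal calf serum, 2 mM glutamine, penicillin/streptomycin and 10 mM HEPES pH 7.4. Microculture tetrazolium assay: nine serial drug dilutions in triplicate for 96 h (four doubling times). IC50 is the concentration halving optical density relative to untreated controls; mean of at least three separate experiments.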

Assay [2] relates to L1210. As to the kind of experiment: Cell cycle arrest in L1210 cell line by accumulation at S phase after 21 hrs. It counts as functional, cell-based. The following applies: Mus musculus. In short, it runs like this: (§1)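 L1210 cells at 5 × 10⁵ cells/mL treated 21 h with various drug concentrations. Then ethanol-fixed (70%), washed, and stained 30 min at 20 °C in PBS with 100 µg/mL RNase and 50 µg/mL propidium iodide. Flow cytometry on 10 000 cells per sample. Highest percentage of S-phase cells reported with the concentration giving it.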

Assay [3] deals with L1210. Description: Cell cycle arrest in L1210 cell line by accumulation at S phase at 10 uM after 21 hrs. The assay is classed as functional, Mus musculus. Put shortly:
as §1

Assay [4] has as its system L1210. Description: Cell cycle arrest in L1210 cell line by accumulation at S phase at 5 uM after 21 hrs. It counts as functional, Mus musculus. In short, it runs like this:
as §1

In assay [5] the test system is L1210. Description: Cell cycle arrest in L1210 cell line by accumulation at S phase at 2.5 uM after 21 hrs. It counts as functional, Mus musculus. Put shortly: as §1
The next assay concerns MC-38. As to the kind of experiment: Antiproliferative activity against mouse C38 cell line implanted in B6D2F1 mouse at 4 mg/kg, iv. It counts as functional.
Assay [6] has as its system L1210. Description: Cell cycle arrest in L1210 cell line by accumulation at S phase at 0.25 uM after 21 hrs. It counts as functional, Mus musculus. Put shortly: as §1

Consider `COc1cc2c(c3nc4ccc5ccccc5c4c(O)c13)C(=O)C(O)C(C)(C)O2` (centres undefined), for which the pIC50 with L1210 [1] was 6.30; in the assay with KB 3-1, 5.70. Besides, the result in the assay on Nucleic Acid and in the assay on L1210 [2] was inactive.
Consider `COc1cc2c(c3nc4ccc5ccccc5c4c(OC)c13)C=CC(C)(C)O2`, for which the pIC50 in the assay with L1210 [1] is 4.55; with KB 3-1, 4.48.
Turning to `COc1cc2c(c3c1c(=O)c1c4ccccc4ccc1n3C)C(=O)[C@@H](OC(C)=O)C(C)(C)O2`, the pIC50 in the assay on L1210 [1] was 5.70; with KB 3-1, 5.20. In addition, the result in the assay with Nucleic Acid was inactive.
On to `CCN(CC)C(=O)O[C@@H]1c2c(cc(OC)c3c(=O)c4c5ccccc5ccc4n(C)c23)OC(C)(C)[C@@H]1OC(=O)N(CC)CC` (racemic), for which the Activity in the assay with L1210 [3] was determined as 43%. Besides, the pIC50 is 6.05 with L1210 [1] and 6.10 in the assay with KB 3-1. Further, the outcome in the assay on Nucleic Acid was Active.
As to `COc1cc2c(c3nc4ccc5ccccc5c4c(OC)c13)[C@@H](OC(C)=O)[C@@H](OC(C)=O)C(C)(C)O2` (racemic), the pIC50 in the assay with L1210 [1] is 5.10; in the assay on KB 3-1, 5.14. The result in the assay on Nucleic Acid was inactive.
For the compound `CCC(=O)O[C@@H]1c2c(cc(OC)c3c(=O)c4c5ccccc5ccc4n(C)c23)OC(C)(C)[C@@H]1OC(=O)CC` (racemic), the pIC50 in the assay on L1210 [1] is 6.30; in the assay with KB 3-1, 7.00. The compound also came in with an Activity in the assay on L1210 [4] of 70%. Besides, in the assay on Nucleic Acid, the outcome was Active.
`COc1cc2c(c3c1c(=O)c1c4ccccc4ccc1n3C)[C@@H](O)[C@@H](OC(=O)N(C)C)C(C)(C)O2` (racemic) had an Activity with L1210 [3] of 73%. For the same compound, the pIC50 in the assay on L1210 [1] was 6.30; in the assay on KB 3-1, 7.00. Besides, the result with Nucleic Acid was Active.
On to `COc1cc2c(c3c1c(=O)c1c4ccccc4ccc1n3C)[C@@H](O)[C@@H](OC(C)=O)C(C)(C)O2` (racemic), for which the pIC50 is 6.15 in the assay on L1210 [1] and 6.70 with KB 3-1. Further, the Activity with L1210 [4] was 76%. In addition, the outcome in the assay with Nucleic Acid was Active.
Regarding `COc1cc2c(c3nc4ccc5ccccc5c4c(OC)c13)[C@@H](O)[C@@H](O)C(C)(C)O2` (racemic), the pIC50 was 5.85 with L1210 [1] and 5.20 in the assay on KB 3-1. The outcome in the assay with Nucleic Acid was inactive.
In the case of `COc1cc2c(c3c1c(=O)c1c4ccccc4ccc1n3C)[C@@H](O)[C@@H](OC(=O)c1ccccc1)C(C)(C)O2` (racemic), the pIC50 in the assay on L1210 [1] was 6.10; with KB 3-1 it was 6.52. For the same compound, the Activity with L1210 [5] was found to be 73%. The result with Nucleic Acid was Active.
`COc1cc2c(c3c1c(=O)c1c4ccccc4ccc1n3C)[C@@H](OC(=O)CC(C)C)[C@@H](OC(=O)CC(C)C)C(C)(C)O2` (racemic) gave an Activity with L1210 [3] of 60%. For the same compound, the pIC50 with L1210 [1] was 6.15; with KB 3-1, 6.82. Also, the outcome in the assay with Nucleic Acid was Active.
The like results for `C=CCCC(=O)O[C@@H]1c2c(cc(OC)c3c(=O)c4c5ccccc5ccc4n(C)c23)OC(C)(C)[C@@H]1OC(=O)CCC=C` (racemic) were, in that order, 66%, 6.30, 6.89 and “Active”.
On to `COc1cc2c(c3c1c(=O)c1c4ccccc4ccc1n3C)[C@@H](O)[C@@H](OC(=O)CC(C)C)C(C)(C)O2` (racemic), for which the pIC50 was 6.00 in the assay with L1210 [1] and 6.70 in the assay with KB 3-1. The Activity in the assay on L1210 [4] was determined as 73%. In addition, in the assay with Nucleic Acid, the result was Active.
Regarding `CCC(=O)O[C@@H]1[C@H](O)c2c(cc(OC)c3c(=O)c4c5ccccc5ccc4n(C)c23)OC1(C)C` (racemic), the pIC50 with L1210 [1] is 6.30; with KB 3-1, 7.00. Besides, in the assay with L1210 [4], the Activity is 69%. The result in the assay on Nucleic Acid was Active.
As to `COc1cc2c(c3c1c(=O)c1c4ccccc4ccc1n3C)[C@@H](O)[C@@H](O)C(C)(C)O2` (racemic), the values for the pIC50 in the assay on L1210 [1] and in the assay with KB 3-1 were 4.31 and 4.49, respectively. Moreover, the result in the assay with Nucleic Acid was inactive.
On to `COc1cc2c(c3c1c(=O)c1c4ccccc4ccc1n3C)[C@@H](OC(C)=O)[C@@H](OC(C)=O)C(C)(C)O2` (racemic), for which the Activity in the assay on MC-38 is > 80%; in the assay on L1210 [4], 68%. The pIC50 in the assay with L1210 [1] was 6.15; with KB 3-1, 6.82. Further, in the assay on Nucleic Acid, the outcome was Active.
For the compound `COc1cc2c(c3c1c(=O)c1c4ccccc4ccc1n3C)[C@H]1OC(=O)O[C@H]1C(C)(C)O2` (racemic), in the assay with L1210 [6], the Activity was found to be 64%. Also, the pIC50 is 7.22 in the assay on L1210 [1] and 7.82 with KB 3-1. For the same compound, the outcome in the assay with Nucleic Acid was inactive.
For the compound `C=CCCC(=O)O[C@@H]1[C@H](O)c2c(cc(OC)c3c(=O)c4c5ccccc5ccc4n(C)c23)OC1(C)C` (racemic), the pIC50 was 6.10 in the assay with L1210 [1] and 6.60 in the assay with KB 3-1. Moreover, the Activity with L1210 [4] was found to be 70%. Moreover, the outcome in the assay with Nucleic Acid was inactive.
With `C=CCCC(=O)O[C@@H]1[C@H](OC(C)=O)c2c(cc(OC)c3c(=O)c4c5ccccc5ccc4n(C)c23)OC1(C)C` (racemic), the results for the pIC50 in the assay on L1210 [1] and in the assay on KB 3-1 were 6.15 and 7.00, respectively. For the same compound, the Activity with L1210 [4] is given as 78%. For the same compound, the outcome in the assay on Nucleic Acid was Active.
The matching figures for `COc1cc2c(c3c1c(=O)c1c4ccccc4ccc1n3C)[C@@H](OC(C)=O)[C@@H](OC(=O)CC(C)C)C(C)(C)O2` (racemic): 6.10, 7.00, 76% and “Active”.
The matching figures for `COc1cc2c(c3c1c(=O)c1cc4ccccc4cc1n3C)[C@@H](OC(C)=O)[C@@H](OC(C)=O)C(C)(C)O2` (racemic): 6.15, 7.00, 73% and “Active”.
As to `COc1cc2c(c3c1c(=O)c1ccccc1n3C)C=CC(C)(C)O2` [ACRONINE], the pIC50 is 4.64 with L1210 [1] and 5.43 with KB 3-1.
Consider `COc1cc2c(c3c1c(=O)c1c4ccccc4ccc1n3C)C=CC(C)(C)O2` [BENZO[A]ACRONYCINE], for which the values for the pIC50 with L1210 [1] and in the assay with KB 3-1 were 5.60 and 5.07, respectively. For the same compound, the outcome with L1210 [2] was inactive.
